From ChEMBL document CHEMBL4033716, “The impact of the halogen bonding on D2 and 5-HT1A/5-HT7 receptor activity of azinesulfonamides of 4-[(2-ethyl)piperidinyl-1-yl]phenylpiperazines with antipsychotic and antidepressant properties” (Bioorg Med Chem, 2017)
The source made the active and inactive calls. No cut-off for these calls is given here.

Legend:
Mus musculus [1] = assay: Antidepressant-like activity in Swiss albino mouse assessed as decrease in immobility time at 1.25 mg/kg, ip for 30 mins measured last 4 mins of 6 mins test by forced swim test relative to control; assay type: functional; parameters: scale not given: the % may be the effect or the level left
How it was run: (§1)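 Male Swiss albino mice (22–26 g), used once, observer blind. Drugs dissolved in distilled water, given i.p. at 10 ml/kg: test compounds 60 min, citalopram 30 min before testing; controls got vehicle. Mice placed 6 min in a cylinder with 10 cm water at 23–25°C; immobility scored over the last 4 min. 7–12 mice/group; one-way ANOVA then Bonferroni.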

Mus musculus [2] = assay: Antipsychotic activity in CD-1 mouse assessed as inhibition of dizocilpine-induced hyperlocomotor activity at 0.5 mg/kg, ip pretreated with dizocilpine for 15 mins followed by compound administration for 60 mins; assay type: functional, organism-based
How it was run: (§2)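 Male CD-1 mice, tested in the light phase, observer blind. Test compounds i.p. 60 min and MK-801 i.p. 15 min before testing, in distilled water at 10 ml/kg; vehicle controls. After 30 min cage habituation, ambulation recorded by activity monitor for 1 h in 5-min bins. 8–10 animals/group; mean ± SEM, one-way ANOVA with Bonferroni test.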

[3] = target: 5-hydroxytryptamine receptor 6 (Homo sapiens, UniProt P50406); assay: Displacement of [3H]-LSD from human 5-HT6 receptor expressed in HEK293 cell membranes after 1 hr by microbeta liquid scintillation counting analysis
How it was run: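 Human 5-HT6 stably expressed in HEK293; cell membranes washed by two 35 000 g spins. Buffer 50 mM Tris-HCl, 0.5 mM EDTA, 4 mM MgCl₂. Incubated 1 h at 37°C, filtered. Nonspecific binding with 10 µM methiothepine. 7–8 concentrations (10⁻¹¹–10⁻⁴ M) in triplicate. Ki by Cheng-Prusoff, ≥3 experiments.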

[4] = target: T1, 5-hydroxytryptamine receptor 7 (Homo sapiens, UniProt P34969); assay: Displacement of [3H]-5-CT from human 5-HT7 receptor expressed in HEK293 cell membranes after 1 hr by microbeta liquid scintillation counting analysis
How it was run: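 Membranes from HEK293 pellets stably expressing human 5-HT7b, homogenized and centrifuged twice at 35 000 g (4°C) with 15 min 37°C incubation between. Buffer 50 mM Tris-HCl, 4 mM MgCl₂, 10 μM pargyline, 0.1% ascorbate. Incubated 1 h at 37°C, then filtered. Nonspecific binding defined with 10 µM 5-HT. Triplicates at 7–8 concentrations (10⁻¹¹–10⁻⁴ M). Ki by Cheng-Prusoff, ≥3 experiments.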

D(2) dopamine receptor [5] = target: T2, D(2) dopamine receptor (Homo sapiens, UniProt P14416); assay: Displacement of [3H]-Raclopride from human dopamine D2L receptor expressed in HEK293 cell membranes after 1 hr by microbeta liquid scintillation counting analysis
How it was run: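 HEK293 membranes expressing human D2L. Incubated 1 h at 37°C, rapid filtration. 1 µM (+)butaclamol defined nonspecific binding. Triplicates at 7–8 concentrations, 10⁻¹¹–10⁻⁴ M. Ki via Cheng-Prusoff, ≥3 experiments.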

[6] = target: 5-hydroxytryptamine receptor 2A (Homo sapiens, UniProt P28223); assay: Displacement of [3H]-Ketanserin from human 5-HT2A receptor expressed in HEK293 cell membranes after 1 hr by microbeta liquid scintillation counting analysis
How it was run: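 Competition binding on membranes from HEK293 cells stably expressing human 5-HT2A, prepared by homogenization and two 35 000 g centrifugations. Incubated 1 h at 37°C, then filtered and counted. Triplicate points at 7–8 concentrations, 10⁻¹¹–10⁻⁴ M. Ki from Cheng-Prusoff, ≥3 separate experiments.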

[7] = target: T3, 5-hydroxytryptamine receptor 1A (Homo sapiens, UniProt P08908); assay: Displacement of [3H]-8-OH-DPAT from human 5-HT1A receptor expressed in HEK293 cell membranes after 1 hr by microbeta liquid scintillation counting analysis
T3 sequence (P08908 whole entry): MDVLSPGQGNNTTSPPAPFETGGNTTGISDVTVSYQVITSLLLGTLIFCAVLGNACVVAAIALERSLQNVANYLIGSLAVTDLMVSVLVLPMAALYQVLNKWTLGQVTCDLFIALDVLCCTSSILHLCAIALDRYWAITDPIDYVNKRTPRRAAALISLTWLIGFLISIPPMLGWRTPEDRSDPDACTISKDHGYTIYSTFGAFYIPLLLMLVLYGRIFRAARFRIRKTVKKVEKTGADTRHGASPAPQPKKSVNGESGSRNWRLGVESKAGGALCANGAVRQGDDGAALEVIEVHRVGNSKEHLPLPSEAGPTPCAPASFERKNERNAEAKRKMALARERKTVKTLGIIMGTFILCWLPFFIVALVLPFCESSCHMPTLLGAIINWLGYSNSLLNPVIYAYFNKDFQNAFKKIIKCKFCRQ
How it was run: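 HEK293 membranes with stably expressed human 5-HT1A, washed by two 35 000 g spins. Buffer 50 mM Tris-HCl, 0.1 mM EDTA, 4 mM MgCl₂, 10 μM pargyline, 0.1% ascorbate. Incubated 1 h at room temperature, then rapid filtration. 10 µM 5-HT defined nonspecific binding. Tested in triplicate over 10⁻¹¹–10⁻⁴ M (7–8 concentrations). Ki via Cheng-Prusoff, mean of ≥3 experiments.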

[8] = target: T1, 5-hydroxytryptamine receptor 7; assay: Antagonist activity at human 5-HT7 receptor expressed in CHOK1 cells assessed as inhibition of serotonin-induced cAMP production at 1 uM after 30 mins by HTRF assay; assay type: functional, cell-based
How it was run: (§3)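 Cellular cAMP functional antagonist assay run by a contract lab. Human 5-HT7 receptor was stably expressed in CHO cells, and human 5-HT1A in HEK293 cells. Read-out was % inhibition of the control agonist response.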

[9] = target: T4, 5-hydroxytryptamine receptor 1A (Homo sapiens) (UniProt P08908); assay: Antagonist activity at human 5-HT1A receptor expressed in HEK293 cells assessed as inhibition of 8-OH-DPAT-induced cAMP production at 1 uM by fluorescence assay; assay type: functional, cell-based; how it was run: as §3
T4 sequence (whole entry): T3 sequence (P08908 whole entry)

D(2) dopamine receptor [10] = target: T2, D(2) dopamine receptor; assay: Antagonist activity at human dopamine D2 receptor expressed in HEK293 cells at 1 uM assessed as inhibition of dopamine-induced cAMP production; assay type: functional, cell-based
How it was run: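 Cellular cAMP antagonist assay run by a contract lab on HEK293 cells stably expressing human D2 receptor. Compound tested at 10⁻⁶ M. Result given as % inhibition of the control agonist response to dopamine 30 nM.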

Mus musculus [11] = assay: Antipsychotic activity in CD-1 mouse assessed as inhibition of MK-801-induced hyperlocomotor activity at 5 to 20 mg/kg, ip pretreated with MK-801 for 15 mins followed by compound administration for 60 mins; assay type: functional, organism-based; how it was run: as §2
Mus musculus [12] = assay: Antipsychotic activity in CD-1 mouse assessed as inhibition of MK-801-induced hyperlocomotor activity at 10 to 20 mg/kg, ip pretreated with MK-801 for 15 mins followed by compound administration for 60 mins; assay type: functional, organism-based; how it was run: as §2
Mus musculus [13] = assay: Antidepressant-like activity in Swiss albino mouse assessed as decrease in immobility time administered ip for 30 mins measured last 4 mins of 6 mins test by forced swim test relative to control; assay type: functional; conditions: read-out: MED; how it was run: as §1
Mus musculus [14] = assay: Antidepressant-like activity in Swiss albino mouse assessed as decrease in immobility time at 0.625 mg/kg measured last 4 mins of 6 mins test by forced swim test relative to control; assay type: functional; parameters: scale not given: the % may be the effect or the level left; how it was run: as §1
Mus musculus [15] = assay: Antipsychotic activity in CD-1 mouse assessed as inhibition of MK-801-induced hyperlocomotor activity administered ip pretreated with MK-801 for 15 mins followed by compound treatment for 60 mins; assay type: functional; conditions: CD-1, ip, read-out: MED; how it was run: as §2
Mus musculus [16] = assay: Antidepressant-like activity in Swiss albino mouse assessed as decrease in immobility time at 1.25 mg/kg, ip measured last 4 mins of 6 mins test by forced swim test relative to control; assay type: functional; parameters: scale not given: the % may be the effect or the level left; how it was run: as §1
Mus musculus [17] = assay: Antipsychotic activity in CD-1 mouse assessed as inhibition of MK-801-induced hyperlocomotor activity at 30 mg/kg, ip pretreated with MK-801 for 15 mins followed by compound administration for 60 mins; assay type: functional, organism-based; how it was run: as §2
Mus musculus [18] = assay: Antidepressant-like activity in Swiss albino mouse assessed as decrease in immobility time at 2.5 mg/kg, ip measured last 4 mins of 6 mins test by forced swim test relative to control; assay type: functional; parameters: scale not given: the % may be the effect or the level left; how it was run: as §1
Mus musculus [19] = assay: Antipsychotic activity in CD-1 mouse assessed as inhibition of MK-801-induced hyperlocomotor activity at 2.5 to 30 mg/kg, ip pretreated with MK-801 for 15 mins followed by compound administration for 60 mins; assay type: functional, organism-based; how it was run: as §2

T1 sequence (P34969 whole entry): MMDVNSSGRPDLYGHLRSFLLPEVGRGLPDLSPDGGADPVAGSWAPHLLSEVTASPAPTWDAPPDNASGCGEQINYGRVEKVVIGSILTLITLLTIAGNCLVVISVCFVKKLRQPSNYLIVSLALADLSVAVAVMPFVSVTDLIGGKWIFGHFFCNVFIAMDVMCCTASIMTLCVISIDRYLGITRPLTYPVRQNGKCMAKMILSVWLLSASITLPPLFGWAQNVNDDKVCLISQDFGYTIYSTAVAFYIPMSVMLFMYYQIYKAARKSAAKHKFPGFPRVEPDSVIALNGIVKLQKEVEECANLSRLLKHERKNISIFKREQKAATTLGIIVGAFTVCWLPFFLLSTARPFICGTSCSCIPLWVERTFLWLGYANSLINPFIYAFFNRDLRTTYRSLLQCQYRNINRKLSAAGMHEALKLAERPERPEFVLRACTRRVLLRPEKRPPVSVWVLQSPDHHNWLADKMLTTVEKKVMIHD
T2 sequence (P14416 whole entry): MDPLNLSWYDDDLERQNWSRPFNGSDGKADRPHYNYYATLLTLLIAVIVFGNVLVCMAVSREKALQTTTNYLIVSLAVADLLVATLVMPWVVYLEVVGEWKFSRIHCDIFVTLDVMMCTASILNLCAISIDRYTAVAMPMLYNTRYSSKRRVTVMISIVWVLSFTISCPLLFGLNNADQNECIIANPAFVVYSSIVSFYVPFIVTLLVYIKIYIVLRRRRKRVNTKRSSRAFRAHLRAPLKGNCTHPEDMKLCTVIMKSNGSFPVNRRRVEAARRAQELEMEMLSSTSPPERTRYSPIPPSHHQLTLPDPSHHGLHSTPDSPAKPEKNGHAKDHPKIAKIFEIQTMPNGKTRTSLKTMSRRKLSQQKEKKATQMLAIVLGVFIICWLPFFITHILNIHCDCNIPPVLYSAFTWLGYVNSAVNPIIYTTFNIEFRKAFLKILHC
5-hydroxytryptamine receptor 2A, sequence (P28223 whole entry): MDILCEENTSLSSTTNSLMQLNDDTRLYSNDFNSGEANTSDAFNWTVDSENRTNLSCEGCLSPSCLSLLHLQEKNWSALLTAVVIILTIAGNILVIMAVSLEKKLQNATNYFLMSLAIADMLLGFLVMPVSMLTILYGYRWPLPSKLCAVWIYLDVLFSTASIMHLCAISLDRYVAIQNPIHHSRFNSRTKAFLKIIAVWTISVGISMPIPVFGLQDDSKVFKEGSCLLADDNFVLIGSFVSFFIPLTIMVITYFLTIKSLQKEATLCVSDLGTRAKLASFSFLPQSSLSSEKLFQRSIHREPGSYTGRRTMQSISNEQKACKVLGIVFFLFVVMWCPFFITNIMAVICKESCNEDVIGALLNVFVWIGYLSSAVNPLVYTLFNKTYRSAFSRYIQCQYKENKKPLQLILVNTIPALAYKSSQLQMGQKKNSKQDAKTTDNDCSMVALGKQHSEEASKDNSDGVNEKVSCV
5-hydroxytryptamine receptor 6, sequence (P50406 whole entry): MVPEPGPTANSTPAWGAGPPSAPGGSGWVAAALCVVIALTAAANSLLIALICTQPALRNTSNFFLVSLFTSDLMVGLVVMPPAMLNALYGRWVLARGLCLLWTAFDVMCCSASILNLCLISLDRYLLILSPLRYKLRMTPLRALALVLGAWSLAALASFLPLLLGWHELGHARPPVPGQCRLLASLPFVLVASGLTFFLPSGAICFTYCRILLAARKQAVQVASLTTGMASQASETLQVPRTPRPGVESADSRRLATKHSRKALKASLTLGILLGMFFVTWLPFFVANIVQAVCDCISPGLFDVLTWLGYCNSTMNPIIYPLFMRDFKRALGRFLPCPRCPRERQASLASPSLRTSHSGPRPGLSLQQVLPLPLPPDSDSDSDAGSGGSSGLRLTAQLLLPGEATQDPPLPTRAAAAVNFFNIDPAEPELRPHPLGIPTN

Structure (SMILES)	Ki [3] [nM]	Ki [4] [nM]	Ki (D(2) dopamine receptor [5]) [nM]	Ki [6] [nM]	Ki [7] [nM]	further results
CN(C)CCCC1(c2ccc(F)cc2)OCc2cc(C#N)ccc21 (configuration not stated) [CITALOPRAM]						Activity (Mus musculus [1]): 28%
O=C1CCc2ccc(OCCCCN3CCN(c4cccc(Cl)c4Cl)CC3)cc2N1						inhibition (Mus musculus [2]): Active
O=S(=O)(c1cccc2ncccc12)N1CCC(CCN2CCN(c3ccccc3)CC2)CC1	6710	209	1240	646	749	
O=S(=O)(c1cncc2ccccc12)N1CCC(CCN2CCN(c3cccc(F)c3)CC2)CC1	3800	142	1010	691	370	
O=S(=O)(c1cccc2ncccc12)N1CCC(CCN2CCN(c3cccc(F)c3)CC2)CC1	8280	165	1820	665	609	
O=S(=O)(c1cncc2ccccc12)N1CCC(CCN2CCN(c3ccc(F)cc3)CC2)CC1	1860	14	418	156	975	
O=S(=O)(c1cncc2ccccc12)N1CCC(CCN2CCN(c3ccccc3)CC2)CC1	2410	174	1220	410	543	
O=S(=O)(c1cncc2ccccc12)N1CCC(CCN2CCN(c3ccc(Cl)cc3)CC2)CC1						minimal effective dose (Mus musculus [13]): 30 mg/kg; minimal effective dose (Mus musculus [15]): 5 mg/kg; inhibition (Mus musculus [19]): Active

Further lines, with some results ahead:

Ki [3] [nM]	Ki [4] [nM]	Ki (D(2) dopamine receptor [5]) [nM]	Ki [6] [nM]	Ki [7] [nM]	Structure (SMILES)	further results
445	37	76	197	54	O=S(=O)(c1cccc2ncccc12)N1CCC(CCN2CCN(c3cccc(Cl)c3)CC2)CC1	
640	56	149	530	40	O=S(=O)(c1cccc2ncccc12)N1CCC(CCN2CCN(c3cccc(C(F)(F)F)c3)CC2)CC1	
309	39	30	371	29	O=S(=O)(c1cncc2ccccc12)N1CCC(CCN2CCN(c3cccc(Cl)c3Cl)CC2)CC1	inhibition [8]: 75%; inhibition [9]: 64%; inhibition (D(2) dopamine receptor [10]): 79%; inhibition (Mus musculus [11]): inactive
1040	36	145	179	324	O=S(=O)(c1cncc2ccccc12)N1CCC(CCN2CCN(c3ccc(Cl)c(Cl)c3)CC2)CC1	
401	55	36	286	45	O=S(=O)(c1cccc2ncccc12)N1CCC(CCN2CCN(c3cccc(Cl)c3Cl)CC2)CC1	inhibition [8]: 69%; inhibition [9]: 63%; inhibition (D(2) dopamine receptor [10]): 88%; inhibition (Mus musculus [12]): Active; minimal effective dose (Mus musculus [13]; in the assay text read “for 60 mins” for “for 30 mins”): 0.625 mg/kg; Activity (Mus musculus [14]): 23%; minimal effective dose (Mus musculus [15]): 10 mg/kg
1020	52	148	161	30	O=S(=O)(c1cncc2ccccc12)N1CCC(CCN2CCN(c3cccc(C(F)(F)F)c3)CC2)CC1	
1020	37	141	152	740	O=S(=O)(c1cccc2ncccc12)N1CCC(CCN2CCN(c3ccc(Cl)cc3)CC2)CC1	
1460	29	223	139	759	O=S(=O)(c1cccc2ncccc12)N1CCC(CCN2CCN(c3ccc(F)cc3)CC2)CC1	
791	52	121	336	257	O=S(=O)(c1cccc2ncccc12)N1CCC(CCN2CCN(c3ccc(Cl)c(Cl)c3)CC2)CC1	
1190	18	37	157	32	O=S(=O)(c1cncc2ccccc12)N1CCC(CCN2CCN(c3cccc(Cl)c3)CC2)CC1	inhibition [8]: 73%; inhibition [9]: 69%; Activity (Mus musculus [16]): 36%; inhibition (D(2) dopamine receptor [10]): 85%; inhibition (Mus musculus [17]): Active; Activity (Mus musculus [18]): 32%
